The nature of series [1]: Estimated half-life at 20 degree C in 0.05 M pH 2 NaH2PO4 buffer. It is filed as ADME. Particulars: phosphate buffer. An outline of the steps:
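About 1 mg of nucleoside was dissolved in 0.05 M NaH2PO4 (pH 2.0) and stirred at ambient temperature for 24 h. Samples taken at 1 and 24 h were analysed by reverse-phase C18 HPLC, eluting with a gradient of 0.05 M triethylammonium bicarbonate to 70% acetonitrile. Half-life was estimated from the HPLC data, and TLC was run at 24 h.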

For another series, the system named is CCRF-CEM. The series can be described thus: Cytotoxicity was determined in CEM cells, relative to RVT. The following applies: Homo sapiens. Format: functional, cell-based.
A further series deals with Vero. The series can be described thus: Cytotoxicity was determined in Vero cells, relative to RVT. Format: functional, cell-based. The following applies: Chlorocebus sabaeus.
A short description of series [2]: Cytotoxicity was determined in PBM cells, relative to RVT. Format: functional, cell-based. Particulars: Homo sapiens, PBMC.
Series [3] is described as follows: The anti-HIV-1 activity was assayed in activated human peripheral blood mononuclear (PBM) cells, relative to RVT. Format: functional.

`Nc1nc(O)c2ncn(C3C=CC(CO)O3)c2n1` (centres undefined): the half-life – broadly, the time in which the quantity being followed falls by half – in series [1] was less than 2 min.
On the same count and under the same terms, the result for `Nc1nc(NC2CC2)c2ncn(C3C=CC(CO)O3)c2n1` (centres undefined) reads 41 min.
Consider `C[C@@H]1C[C@@H]([C@H](O)CC2CC(=O)NC(=O)C2)C(=O)[C@@H](C)C1` [CYCLOHEXIMIDE], for which the IC50 (in general, the concentration that inhibits the measured activity by half) is 0.08 µM in the series with CCRF-CEM, 0.53 µM in the series with Vero and 0.46 µM in series [2].
As to `Nc1nc(=O)n([C@@H]2C=C[C@H](CO)O2)cc1F` [ELVUCITABINE], the half-life in series [1] was 45 min. For the same compound, the IC50 (with CCRF-CEM; in the series on Vero; in series [2]) was greater than 100 µM each time. In addition, the midpoint of the response in series [3], the EC50, lay at 67 nM. The EC90 (in general, the concentration needed for an effect of 90%) in series [3] is 1900 nM.
Regarding `Nc1nc(=O)[nH]cc1F` [FLUCYTOSINE], the IC50 in the series on CCRF-CEM is greater than 100 µM; in the series with Vero it was greater than 100 µM; in series [2], no less than 100 µM.
Regarding `OCc1ccco1` [FURFURYL ALCOHOL], the IC50 (in the series with CCRF-CEM; with Vero; in series [2]) was greater than 100 µM in each case. The EC50 – broadly, the concentration at which the effect is half-maximal – in series [3] is greater than 100000 nM. In series [3], this compound displayed an EC90 greater than 100000 nM.
Consider `Nc1nc2[nH]cnc2c(=O)[nH]1` [GUANINE], for which the concentration for half-maximal inhibition (IC50) is 64.3 µM with CCRF-CEM, 54.9 µM with Vero and greater than 100 µM in series [2].
With `Cc1cn([C@H]2C=C[C@@H](CO)O2)c(=O)[nH]c1=O` [STAVUDINE], the half-life in series [1] was 50000 min.
Regarding `Cc1c[nH]c(=O)[nH]c1=O` [THYMINE], the IC50 (in the series on CCRF-CEM; with Vero; in series [2]) was greater than 100 µM throughout.
Take `Cc1cn([C@H]2C[C@H](N=[N+]=[N-])[C@@H](CO)O2)c(=O)[nH]c1=O` [ZIDOVUDINE]: the IC50 in series [2] is greater than 100 µM. In series [3], this compound showed an EC50 of 2 nM and an EC90 of 20 nM.
